Data taken from ChEMBL document CHEMBL2401624, “Synthesis and biological evaluation of novel substituted pyrrolo[1,2-a]quinoxaline derivatives as inhibitors of the human protein kinase CK2” (Eur J Med Chem, 2013).
pIC50: −log10 of the molar value.

Key:
[1] = target: Casein kinase II (Homo sapiens, UniProt P19784+P67870+P68400); assay: Inhibition of human recombinant CK2 expressed in Escherichia coli BL21(DE3) using RRRDDDSDDD as substrate after 15 mins by capillary electrophoretic analysis
[2] = tested on: Jurkat; assay: Antiproliferative activity against human Jurkat cells after 1 to 3 days by MTS assay; assay type: functional
Procedure, shortened: (§1)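 Leukemic lines grown in RPMI 1640 with 10% FCS, penicillin/streptomycin and L-glutamine at 37°C, 5% CO2. Cells washed twice in PBS, plated in quadruplicate with compound at 0, 1, 5, 10, 20 and 50 µM for 1, 2 and 3 days. MTS added for 3 h at 37°C, absorbance read at 490 nm. CC50 after 3 days by linear regression, mean ± SD of 3 independent experiments.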

[3] = tested on: Jurkat; assay: Selectivity index, ratio of CC50 for human PHA-activated PBMC to CC50 for human Jurkat cells
[4] = tested on: U-937; assay: Antiproliferative activity against human U937 cells after 1 to 3 days by MTS assay; assay type: functional; procedure, shortened: as §1
[5] = Cytotoxicity against human PHA-activated PBMC after 1 to 3 days by MTS assay; assay type: cell-based
Procedure, shortened: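 PBMNC from blood of healthy volunteers, isolated by Ficoll gradient centrifugation and stimulated with PHA (5 µg/mL). Cells washed in PBS, plated in quadruplicate with compound at 0, 1, 5, 10, 20 and 50 µM for 1 to 3 days. MTS read at 490 nm after 3 h at 37°C. CC50 at day 3 by linear regression, mean ± SD of 3 independent experiments.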

[6] = tested on: MV4-11; assay: Antiproliferative activity against human MV4-11 cells after 1 to 3 days by MTS assay; assay type: functional; procedure, shortened: as §1
[7] = tested on: K562; assay: Antiproliferative activity against human K562 cells after 1 to 3 days by MTS assay; assay type: functional; procedure, shortened: as §1
[8] = tested on: MV4-11; assay: Selectivity index, ratio of CC50 for human PHA-activated PBMC to CC50 for human MV4-11 cells

Sequence of Casein kinase II (P67870 whole entry): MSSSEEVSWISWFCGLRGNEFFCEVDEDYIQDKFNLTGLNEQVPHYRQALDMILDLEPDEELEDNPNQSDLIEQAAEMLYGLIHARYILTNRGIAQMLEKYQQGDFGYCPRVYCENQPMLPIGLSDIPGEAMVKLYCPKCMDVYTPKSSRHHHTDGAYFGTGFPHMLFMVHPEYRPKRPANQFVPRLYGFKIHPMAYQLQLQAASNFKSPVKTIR
Sequence of Casein kinase II (P68400 whole entry): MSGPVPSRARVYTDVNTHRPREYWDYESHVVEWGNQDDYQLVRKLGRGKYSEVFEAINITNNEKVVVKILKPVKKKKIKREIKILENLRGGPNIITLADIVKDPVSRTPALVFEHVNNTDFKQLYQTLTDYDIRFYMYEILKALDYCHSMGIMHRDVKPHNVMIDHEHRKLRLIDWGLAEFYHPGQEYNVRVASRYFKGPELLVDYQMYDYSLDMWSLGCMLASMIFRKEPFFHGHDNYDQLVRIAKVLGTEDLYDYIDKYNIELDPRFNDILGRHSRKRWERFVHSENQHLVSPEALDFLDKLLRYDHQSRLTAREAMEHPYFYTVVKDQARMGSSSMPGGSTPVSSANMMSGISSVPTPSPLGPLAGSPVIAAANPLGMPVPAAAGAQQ
Sequence of Casein kinase II (P19784 whole entry): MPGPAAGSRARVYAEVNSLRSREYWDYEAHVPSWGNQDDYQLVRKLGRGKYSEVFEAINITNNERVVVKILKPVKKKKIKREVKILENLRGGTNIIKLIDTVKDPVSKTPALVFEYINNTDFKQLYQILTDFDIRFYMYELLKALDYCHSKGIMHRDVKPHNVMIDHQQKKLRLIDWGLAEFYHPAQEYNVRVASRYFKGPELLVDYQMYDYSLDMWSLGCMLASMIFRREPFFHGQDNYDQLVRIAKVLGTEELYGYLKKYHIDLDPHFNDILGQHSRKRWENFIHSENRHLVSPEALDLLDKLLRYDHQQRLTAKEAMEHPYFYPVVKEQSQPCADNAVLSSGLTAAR

SMILES	pIC50 [1]	CC50 [2] [µM]	Selectivity Index [3]	CC50 [4] [µM]	CC50 [5] [µM]	CC50 [6] [µM]	CC50 [7] [µM]	Selectivity Index [8]
O=C(O)c1nc2cc(Nc3cccc(Cl)c3)ccc2n2cccc12	6.01	31.4	1.6	39.2	> 50	47	> 50	–
C#Cc1cccc(Nc2ccc3c(c2)nc(C(=O)O)c2cccn23)c1	6.07	–	–	–	–	–	–	–
O=C(O)c1ccc2c(c1)nc(Nc1cccc(Cl)c1)c1cc(-c3cccnc3)cn12	5.80	–	–	–	–	–	–	–
C#Cc1cccc(Nc2nc3cc(C(=O)O)ccc3n3cc(-c4cccnc4)cc23)c1	6.05	–	–	–	–	–	–	–
Nc1cccc(C#Cc2ccc3c(c2)nc(C(=O)O)c2cccn23)c1	5.08	–	–	–	–	–	–	–
O=C(O)c1cc2c(Nc3cccc(Cl)c3)nc3ccccc3n2c1	5.37	> 50	–	> 50	> 50	> 50	> 50	–
C#Cc1cccc(Nc2nc3ccccc3n3cc(C(=O)O)cc23)c1	5.72	41	–	> 50	> 50	> 50	> 50	–
O=C(O)c1ccn2c1c(Nc1cccc(Cl)c1)nc1ccccc12	7.31	> 50	–	47.7	> 50	> 50	42	–
C#Cc1cccc(Nc2nc3ccccc3n3ccc(C(=O)O)c23)c1	6.87	> 50	–	> 50	> 50	> 50	> 50	–
O=C(O)c1ccc2c(c1)nc(Nc1cccc(Cl)c1)c1cccn12	6.93	> 50	–	> 50	> 50	20	> 50	>2.5
C#Cc1cccc(Nc2nc3cc(C(=O)O)ccc3n3cccc23)c1	7.11	> 50	–	> 50	> 50	20	> 50	>2.5
O=C(O)c1ccc2nc(Nc3cccc(Cl)c3)c3cccn3c2c1	6.08	> 50	–	> 50	> 50	> 50	> 50	–
C#Cc1cccc(Nc2nc3ccc(C(=O)O)cc3n3cccc23)c1	6.08	> 50	–	> 50	> 50	> 50	> 50	–
O=c1oc2c(O)c(O)cc3c(=O)oc4c(O)c(O)cc1c4c23 [ELLAGIC ACID]	7.40	–	–	–	–	–	–	–
O=C(O)c1ccc2c(c1)nc(Nc1cccc(Cl)c1)c1ccncc12 [SILMITASERTIB]	–	4.5	–	4.2	50	3	7	–
